# Screening results from PubChem.
# S1P4 agonist – human S1P4 receptor agonism; O95977; S1P4-expressing cell line, agonist reporter assay; activation, % at 4.98 µM; hit rate 0.35% among 220,000; AID 1509; in the data active = activation above about 11%;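 note: 0% = DMSO vehicle and 100% = reference agonist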
# MDM2 E3 inh – inhibitors of human Mdm2 E3 ubiquitin ligase; Q00987; cell-based MDM2 ubiquitination luciferase reporter, 2 h; 0 = plate control, 100 = twice control, blank-subtracted; signal enhancement, % at 5 µM; hit rate 0.11% among 210,000;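 active = signal enhancement of 30% or more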;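 note: luminescence tracks abundance of the self-degrading MDM2-luciferase fusion protein; higher signal means inhibition of MDM2 E3 ligase activity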
# Target sequence (Q00987 whole entry, looked up, the tested form may be a part): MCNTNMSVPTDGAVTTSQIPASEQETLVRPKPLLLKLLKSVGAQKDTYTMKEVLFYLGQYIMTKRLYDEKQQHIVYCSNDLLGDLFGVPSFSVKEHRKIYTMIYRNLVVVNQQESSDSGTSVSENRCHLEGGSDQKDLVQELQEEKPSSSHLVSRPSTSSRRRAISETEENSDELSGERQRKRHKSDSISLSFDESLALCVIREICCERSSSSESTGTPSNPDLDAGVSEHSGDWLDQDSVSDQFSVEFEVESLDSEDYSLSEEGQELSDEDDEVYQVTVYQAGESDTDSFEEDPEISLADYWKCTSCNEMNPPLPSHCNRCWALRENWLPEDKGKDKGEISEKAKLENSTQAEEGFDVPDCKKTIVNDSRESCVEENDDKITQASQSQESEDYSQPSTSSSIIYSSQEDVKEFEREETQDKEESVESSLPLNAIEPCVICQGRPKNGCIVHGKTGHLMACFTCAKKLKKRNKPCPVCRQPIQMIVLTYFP
#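 Buffer or medium: Cells held in DMEM | Assay system: Stable mammalian line carrying autodegrading MDM2–luciferase fusion reporter | Quantity: 2000 cells/well | Times: 4 h settle plus 2 h compound, 37 °C | Doses: One concentration, 5 µM, with 0.2% DMSO | Technique: Luminescence with SteadyLite reagent, 15 min at room temperature | Benchmarks: Plate controls and plate blanks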
# L major viab – Leishmania major promastigote growth inhibition; Leishmania major promastigotes, resazurin fluorescence viability; inhibition, % at 10 µM; hit rate 9% among 200,000; AID 1063; in the data active = inhibition above about 50%;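 note: promastigotes grown with compound for 44 hours at 28 °C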
# S1P3 antag – S1P3 (human) receptor antagonism; CHO S1P3 NFAT-BLA reporter, FRET fluorescence, antagonist mode; AID 485; Q99500; hit rate 0.27% among 170,000; inhibition, % at 4.98 µM;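 active = inhibition above the plate cutoff, the mean inhibition of test wells on that plate plus 3 SD, cut at about 28% in these data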;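 note: cells challenged with S1P at its EC80 of 0.8 µM; blue over green emission ratio from cleaved BLA substrate after 4 h stimulation; 0% = S1P-stimulated wells and 100% = unstimulated DMSO-only wells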
# S1P4 antagonist – blocks the human S1P4 receptor; O95977; S1P4-expressing cells, antagonist mode, reporter read-out; inhibition, % at 4.98 µM; hit rate 0.26% among 220,000; AID 1510; in the data active = inhibition above about 29%;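 note: 0% = wells stimulated with agonist and 100% = vehicle wells without agonist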
# * marks the source's active call; other numbers are inactive results; nt = not tested or not shown. The entries come from a sample that favours hits as a whole.
SMILES,S1P4 agonist,MDM2 E3 inh,L major viab,S1P3 antag,S1P4 antagonist
CC1(C)CC(=O)C2=C(C1)NC(SCC(=O)Nc1ccccc1)=C(C#N)C2c1ccco1 (configuration not stated),-4.7,-7.5,0.9,23.1,11.1
NC(=O)c1cc([N+](=O)[O-])cc2c1C=Cc1ccccc1O2,1.7,-6.9,90.3*,-5.0,-8.2
COc1cccc(CN(C)CC(=O)Nc2cccc(S(N)(=O)=O)c2)c1OC,-1.7,4.9,87.9*,-6.2,-17.6
C/C(=N\NC(=O)COc1ccc(C)cc1[N+](=O)[O-])c1cccs1,-0.7,2.7,-2.5,-7.0,18.8
Cc1cc(/C(N)=N/OC(=O)Nc2ccc(Cl)cc2)no1,2.2,-2.2,nt,16.4,10.1
COc1ccc(S(=O)(=O)Cc2ccc(C(=O)N3CCN(Cc4ccccc4)CC3)o2)cc1,-1.6,-21.5,98.8*,-4.0,1.7
Cc1ccc(-c2nnc(CSc3nnc(COc4ccccc4)n3-c3ccc(C)cc3)o2)cc1,1.3,-10.7,14.9,11.8,-14.1
CCOC(=O)NNC(=O)NCCCCCCNC(=O)NNC(=O)OCC,-1.0,5.9,nt,4.1,12.2
CC1(C)C(O)=C(c2nc3ccccc3[nH]2)C(=N)N1c1ccccc1,0.1,-11.1,82.2*,nt,-2.6
Cc1ccc(NC(=O)c2ccc([N+](=O)[O-])o2)c(C)c1,-1.2,-54.5,94.3*,-16.2,25.0
COC(=O)Cc1c(O)ccn(Cc2cccc3ccccc23)c1=O,1.3,-8.1,-4.0,nt,-5.5
C=CCN(CC=C)C(=O)c1cc(Cl)ccc1[N+](=O)[O-],-0.8,-10.1,51.3*,-5.6,-15.7
Cc1nn(Cc2ccc(F)cc2)c(C)c1NC(=O)c1cnn2c1NC(c1ccccc1)CC2C(F)(F)F (configuration not stated),-0.6,-18.5,73.1*,nt,-23.6
COc1ccc(C(=O)NC2CCN(C(=O)Nc3ccccc3Cl)CC2)cc1,-0.2,-24.2,19.1,-1.2,-13.0
O=C(NC(=S)Nc1cc(C(F)(F)F)ccc1N1CCOCC1)c1sc2ccccc2c1Cl,2.5,-6.4,6.7,3.5,-9.5
Cc1ccc(C(C[N+](=O)[O-])c2c(-c3ccccc3O)[nH][nH]c2=O)cc1 (configuration not stated),-0.6,8.0,100.4*,15.1,8.2
CCOC(=O)C(Oc1ccc2c(-c3ccc(OC)cc3)cc(=O)oc2c1C)c1ccccc1 (configuration not stated),-0.2,-15.8,100.3*,nt,-14.4
CN1CCN(C2=Cc3ccccc3Sc3cc(F)ccc32)CC1,2.2,-15.8,99.9*,nt,-9.2
COc1ccc(OCCN(C)Cc2ccccc2)cc1,0.0,-10.6,11.7,3.0,-0.9
COc1ccccc1Nc1nc(-c2sc(NC(=O)c3ccc([N+](=O)[O-])cc3)nc2C)cs1,1.4,-14.4,4.9,nt,-1.9
Cc1cccc(-n2c(=O)[nH]c3c(C(N)=O)nc(CC(C)C)nc32)c1,1.8,-9.9,50.5*,-33.8,-4.0
CCOC(=O)N1CCC(n2c(SCC(=O)Nc3nccs3)nc3ccsc3c2=O)CC1,-1.8,-14.6,24.0,nt,-5.4
CCOC(=O)c1sc(=S)n(C)c1NC(=O)c1ccccc1C,3.4,-1.9,1.6,-15.9,-9.6
O=C1/C(=C/c2ccc(C(=O)O)cc2)CCC/C1=C\c1ccc(C(=O)O)cc1,0.2,-10.0,66.0*,-5.6,5.1
S=C(N/N=C/c1ccc2c(c1)OCO2)NC1CC2CCC1C2 (configuration not stated),-2.4,-6.6,nt,7.9,4.0
SMILES,S1P4 agonist,MDM2 E3 inh,L major viab,S1P3 antag,S1P4 antagonist
Cc1nn(CC(=O)Nc2cccc(S(N)(=O)=O)c2)c(C)c1[N+](=O)[O-],0.9,-9.8,63.4*,-12.0,-12.2
O=C(Nc1cccnc1)c1ccc(C(=O)Nc2cccnc2)cc1,-0.1,-21.4,5.5,-13.5,6.1
COc1ccc(F)cc1C(=O)C1CCCN(Cc2c[nH]c3ccccc23)C1 (configuration not stated),1.3,-1.8,42.5,-10.0,-13.8
NCCCCCc1nnc(SCc2ccc(Cl)c(Cl)c2)o1,0.7,15.8,100.4*,nt,-8.7
CC(=O)c1cc(C#N)c(Oc2ccc(Cl)cc2Cl)nc1C,0.0,nt,-1.7,nt,-5.6
CC(O)CNc1nc(Cl)c(C#N)s1 (configuration not stated),-0.3,-10.7,-0.8,-16.8,-0.3
Nc1ccc(Cc2ccc(N)c(O)c2)cc1O,2.1,-24.5,98.9*,-10.2,0.1
COc1ccc(N(C(=O)c2ccccc2OC(C)=O)C(C)C2CC2)cc1 (configuration not stated),-0.7,-18.1,99.8*,nt,5.0
COc1ccc(NC(=O)CCl)cn1,-1.8,-1.5,nt,4.0,15.6
COCCOC(=O)C1=C(C)NC(=O)NC1c1cn(-c2ccccc2)nc1-c1cccs1 (configuration not stated),2.8,-13.6,-1.6,-6.5,-0.4
CCOC(=O)CCN(Cc1cccs1)S(=O)(=O)c1ccc(Cl)cc1,-0.3,-6.1,96.8*,nt,7.0
Clc1cccc(-c2ccc(CNCCCN3CCOCC3)o2)c1,0.5,-8.7,77.1*,-4.9,6.2
Cc1c(Cl)cccc1Nc1nc(N)nc(CN2CCc3ccccc3C2)n1,-1.1,-22.4,89.1*,nt,-10.1
Cc1nc(-c2ccccc2O)n(-c2ccccc2)n1,1.6,-11.6,13.5,nt,-29.1
CCOc1ccc(C2SCC(=O)N2c2c(C)n(C)n(-c3ccccc3)c2=O)cc1 (configuration not stated),-1.7,-7.3,-3.2,20.1,-3.5
O=C(N1CCCCCC1)n1c(Cc2ccccc2)nc2ccccc21,1.9,-3.1,63.2*,nt,-15.5
CCOC(=O)C1=C(O)/C(=C\c2ccc(CNC(=O)C(=O)Nc3ccccc3)o2)N=C1C,1.7,-5.0,0.3,nt,3.5
COc1ccccc1NC(=O)COc1ccc(Br)cc1CNCCCN1CCOCC1,-2.1,-11.2,77.3*,-0.7,2.9
Cc1cc(C(=O)CSc2nnc(N)s2)c(C)n1Cc1cccs1,2.1,-55.5,-2.5,-5.3,-26.7
C=CCn1c(SCC)nc2sc3c(c2c1=O)CCc1ccccc1-3,-0.7,-6.6,3.5,nt,2.8
CC(=O)CCS(=O)(=O)c1ccc(Oc2ccc(S(=O)(=O)CCC(C)=O)cc2)cc1,-1.9,-9.5,53.8*,nt,2.6
C#CC[N+](C)(C)CCCCCCCC,-1.8,nt,-2.4,-6.1,-6.7
COc1ccc(CC(=O)Nc2cccc(-c3nnc(-c4cccc(C)c4)o3)c2)cc1OC,-0.7,-25.8,8.7,84.7*,-19.5
O=C(C[n+]1ccccc1)Nc1ccccc1Br,-0.4,10.6,-1.8,-10.7,-7.6
CSc1nc(N(C)C)c2ccccc2n1,3.2,-4.2,3.8,-28.8,-13.5
CC(=O)c1ccc(-n2cc(-c3ccc(C(C)(C)C)cc3)[n+]3c2SCCC3)cc1,0.5,-2.3,100.1*,-7.2,-8.5
CC1CCCN(CC(O)COCC2COc3ccccc3O2)C1 (configuration not stated),0.8,-17.0,85.9*,nt,2.3
